A short description of data set [1]: folding enthalpy; higher = less favourable; fluorescence melt of hairpins on a sequencing array, two-state fit. Conditions: sodium 0.088 M. A digest of the protocol:
(§1)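 Folding enthalpy and melting temperature were estimated with bootstrapped two-state fits and combined across four replicates by inverse-variance weighting, with fitted temperatures raised by 9.35 °C to match UV melts. The data were Cy3 fluorescence of library hairpins, with annealed Cy3 and quencher oligos, on a sequenced MiSeq flow cell in 50 mM Na-HEPES pH 8.0, 25 mM NaCl, imaged in 2.5 °C steps up to 60 °C and normalised to pre-quench Cy3 and control constructs.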

A short description of data set [2]: melting temperature; fluorescence melt of hairpins on a sequencing array, two-state fit, raised by 9.35 °C to match UV melts. Conditions: sodium 0.088 M. A digest of the protocol: as §1

As for GTCAGGCGAAAGCCAGAC (((.(((....))).))), in data set [1], the folding enthalpy was -23.4 kcal/mol. Also, the Tm in data set [2] came out at 59.8 °C.

For the sequence GTTTTCCGAAAGGATAAC (((.(((....))).))), the folding enthalpy in data set [1] is -28.4 kcal/mol. Moreover, the Tm in data set [2] came to 44.9 °C.

As to GTGCAAACGAAAGTTCAC (((..(((....)))))), the folding enthalpy in data set [1] was -7.78 kcal/mol. The Tm in data set [2] was determined as 33.2 °C.

In the case of GGTTTGGGAAACCAAACC (((((((....))))))), the folding enthalpy in data set [1] is -40.3 kcal/mol. In addition, the Tm in data set [2] worked out at 64.6 °C.

Consider GAACTCCCGAAAGGGTTC (((..(((....)))))), for which, in data set [1], the folding enthalpy was -12.6 kcal/mol. Besides, in data set [2], the Tm is 31.7 °C.

As to GCGCTCCGAAAGGACCGC (((.(((....))).))), in data set [1], the folding enthalpy is -44.6 kcal/mol. Further, in data set [2], the Tm stood at 53 °C.

For GTGAGCGAAAGCTGACAC ((((((....)))..))), the folding enthalpy in data set [1] is -16.6 kcal/mol. The Tm in data set [2] turned out to be 41.2 °C.

Consider GATCTATCGTAGATC ((((((...)))))), for which the folding enthalpy in data set [1] was -12.9 kcal/mol. For the same sequence, in data set [2], the Tm worked out at 38.4 °C.

For GTGAACCCGAAAGGGCAC (((..(((....)))))), the folding enthalpy in data set [1] was -15.8 kcal/mol. The Tm in data set [2] was found to be 38.9 °C.

Consider GATTGCGGAAACGTGATC (((..((....))..))), for which the folding enthalpy in data set [1] was -30.6 kcal/mol. Also, the Tm in data set [2] came out at 40.7 °C.

Regarding GCAAGGCGAAAGCCCCGC ((..(((....)))..)), in data set [1], the folding enthalpy is -10.7 kcal/mol. In addition, the Tm in data set [2] is 37 °C.

In the case of GAACTGGGAAACCAGTCC (.(((((....))))).), the folding enthalpy in data set [1] is -14.1 kcal/mol. For the same sequence, the Tm in data set [2] was 37.3 °C.

GTCCTCGAAAGAGATGAC ((((((....)))..))): the folding enthalpy in data set [1] was -16.2 kcal/mol. Moreover, in data set [2], the Tm is 33.4 °C.

Regarding TCTGAGAAATCAGA (((((....))))), the folding enthalpy in data set [1] is -11.1 kcal/mol. Also, in data set [2], the Tm was 33.4 °C.

For the sequence GAGTTGGGAAACCAATTC ((.((((....)))).)), the folding enthalpy in data set [1] was -28.8 kcal/mol. For the same sequence, in data set [2], the Tm amounted to 40 °C.

For the sequence GATCTCGCCGGAGATC ((((((....)))))), the folding enthalpy in data set [1] was -35.5 kcal/mol. For the same sequence, the Tm in data set [2] was found to be 54.4 °C.

Turning to GAGCGACGAAAGTCACTC (((.(((....))).))), the folding enthalpy in data set [1] was -25.9 kcal/mol. Moreover, in data set [2], the Tm was found to be 52.2 °C.

Turning to GATCAGACCCCTGATC ((((((....)))))), in data set [1], the folding enthalpy was -34.7 kcal/mol. For the same sequence, in data set [2], the Tm came to 47.7 °C.

With GTGCCCGGAAACGGACAC (((.(((....))).))), in data set [1], the folding enthalpy was -50.2 kcal/mol. The Tm in data set [2] is 53.8 °C.

For GCTATTGAAAAATAGC ((((((....)))))), the folding enthalpy in data set [1] is -31.2 kcal/mol. The Tm in data set [2] was found to be 49.5 °C.

Consider GATCGACGTTTCGATC ((((((....)))))), for which, in data set [1], the folding enthalpy was -42.5 kcal/mol. The Tm in data set [2] came to 50.9 °C.

Regarding GGTGTTGGAAACAACGTC (..((((....))))..), the folding enthalpy in data set [1] was -26.5 kcal/mol. Also, the Tm in data set [2] turned out to be 47.2 °C.

For the sequence GAAGTCCGAAAGGATTC (((.(((....)))))), the folding enthalpy in data set [1] was -14.1 kcal/mol. In data set [2], the Tm turned out to be 33.8 °C.

Regarding GATCAGGGGTCTGATC ((((((....)))))), the folding enthalpy in data set [1] is -32.6 kcal/mol. Moreover, the Tm in data set [2] was 50.8 °C.

For GATCAGGTACTGATC ((((((...)))))), in data set [1], the folding enthalpy is -41.1 kcal/mol. Also, in data set [2], the Tm worked out at 61.4 °C.

Turning to GGACAGGGAAACCTGTTC (.(((((....))))).), the folding enthalpy in data set [1] was -22.9 kcal/mol. Also, the Tm in data set [2] was found to be 50 °C.

For GGATGCGGAAACGCATTC (.(((((....))))).), in data set [1], the folding enthalpy is -19.2 kcal/mol. Also, the Tm in data set [2] came to 54.5 °C.

In the case of GGTTGAGGAAACTCGATC (.(.(((....))).).), in data set [1], the folding enthalpy was -16.8 kcal/mol. In data set [2], the Tm came to 29.8 °C.

In the case of GTGCGACGAAAGTCTCAC (((.(((....))).))), the folding enthalpy in data set [1] is -41.1 kcal/mol. Further, in data set [2], the Tm stood at 50.5 °C.

As to CGCACGGAAACGTTGCG ((((((....))).))), in data set [1], the folding enthalpy is -37.7 kcal/mol. Besides, the Tm in data set [2] came to 55.1 °C.

Consider GATCGATTTTCGATC ((((((...)))))), for which the folding enthalpy in data set [1] was -35.2 kcal/mol. For the same sequence, the Tm in data set [2] is 54.4 °C.

As for GGAGCACGAAAGTGTTCC (((.(((....))).))), in data set [1], the folding enthalpy was -39.8 kcal/mol. Further, the Tm in data set [2] came out at 58.8 °C.

For the sequence GTAACCCGAAAGGGCTAC (((.(((....))).))), the folding enthalpy in data set [1] is -20 kcal/mol. Further, the Tm in data set [2] was found to be 45.6 °C.

Consider GGTCTCGGAAACGAGGCC ((.((((....)))).)), for which, in data set [1], the folding enthalpy was -39.3 kcal/mol. Further, the Tm in data set [2] was determined as 62.2 °C.

On to GCGTAGCGAAAGCAACGC ((((.((....)).)))), for which the folding enthalpy in data set [1] was -21.1 kcal/mol. Moreover, the Tm in data set [2] came to 66.7 °C.

As to GGTAACGAAAGTTCACC ((((((....))).))), the folding enthalpy in data set [1] was -21.2 kcal/mol. Also, the Tm in data set [2] came to 38.3 °C.

Regarding GCCAGCGAAAGCTAGGC ((((((....))).))), in data set [1], the folding enthalpy is -25.9 kcal/mol. Further, the Tm in data set [2] came out at 66 °C.

These data come from the array DNA melting data of Ke et al. (doi:10.1101/2024.01.08.574731).
